# Measured values as given in ChEMBL document CHEMBL1165950, “Design and synthesis of new potent anticancer pyrazoles with high FLT3 kinase inhibitory selectivity” (Bioorg Med Chem, 2010).
# Assays:
# Type in all cases: functional
# OVCAR-8 [1] = assay: Cytotoxicity against human OVCAR8 cells assessed as cell growth at 100 nM after 48 hrs by sulforhodamine B assay; settings: OVCAR-8, 48 h, read-out: Activity
# SNB-19 = assay: Cytotoxicity against human SNB19 cells assessed as cell growth at 10 uM after 48 hrs by sulforhodamine B assay; settings: SNB-19, 48 h, read-out: Activity
# OVCAR-8 [2] = assay: Cytotoxicity against human OVCAR8 cells assessed as cell growth at 0.001 uM after 48 hrs by sulforhodamine B assay; settings: OVCAR-8, 48 h, read-out: Activity
# [3] = Cytotoxicity against human Hs 578T cells assessed as cell growth at 0.001 uM after 48 hrs by sulforhodamine B assay; settings: read-out: Activity
# NCI-H322M = assay: Cytotoxicity against human NCI-H322M cells assessed as cell growth at 10 uM after 48 hrs by sulforhodamine B assay; settings: read-out: Activity
# M14 = assay: Cytotoxicity against human M14 cells assessed as cell growth at 10 uM after 48 hrs by sulforhodamine B assay; settings: M14, 48 h, read-out: Activity
# LOX IMVI [4] = assay: Cytotoxicity against human LOXIMVI cells assessed as cell growth at 10 uM after 48 hrs by sulforhodamine B assay; settings: read-out: Activity
# SF-268 = assay: Cytotoxicity against human SF268 cells assessed as cell growth at 10 uM after 48 hrs by sulforhodamine B assay; settings: SF-268, 48 h, read-out: Activity
# HCT-116 = assay: Cytotoxicity against human HCT116 cells assessed as cell growth at 0.01 uM after 48 hrs by sulforhodamine B assay; settings: HCT-116, 48 h, read-out: Activity
# OVCAR-3 = assay: Cytotoxicity against human OVCAR-3 cells assessed as cell growth at 1 uM after 48 hrs by sulforhodamine B assay; settings: OVCAR-3, 48 h, read-out: Activity
# BT-549 = assay: Cytotoxicity against human BT549 cells assessed as cell growth at 1 uM after 48 hrs by sulforhodamine B assay; settings: BT-549, 48 h, read-out: Activity
# How it was run: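 NCI-60 five-dose screen. Cells were grown in RPMI 1640 with 5% FBS and 2 mM L-glutamine, plated at 5000–40,000 cells/well and preincubated for 24 h. Time-zero plates were TCA-fixed. DMSO-solubilized drug was added at five concentrations (10-fold or ½-log serial dilutions) for 48 h at 37 °C, 5% CO2. Cells were TCA-fixed, stained with 0.4% SRB and read at 515 nm. Percent growth used time-zero, control and test absorbances.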
# OVCAR-8 [5] = assay: Growth inhibition of human OVCAR8 cells after 48 hrs by sulforhodamine B assay; settings: OVCAR-8, 48 h; for CC50: read-out: LC50 (the source's name)
# How it was run: (§1)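 NCI 60-cell screen, five-dose mode. Cells grown in RPMI 1640 with 5% FBS and 2 mM L-glutamine and plated at 5000-40,000 cells/well according to doubling time. After 24 h preincubation, a Tz plate was TCA-fixed. Five concentrations (10-fold or 1/2 log dilutions) were applied for 48 h at 37 °C. SRB staining read at 515 nm. IC50 taken from [(Ti-Tz)/(C-Tz)]×100 = 50.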
# Malme-3M = assay: Cytotoxicity against human MALME-3M cells assessed as cell growth at 0.01 uM after 48 hrs by sulforhodamine B assay; settings: read-out: Activity
# NCI-H522 [6] = assay: Cytotoxicity against human NCI-H522 cells assessed as cell growth at 0.001 uM after 48 hrs by sulforhodamine B assay; settings: NCI-H522, 48 h, read-out: Activity
# SF-539 = assay: Cytotoxicity against human SF539 cells assessed as cell growth at 10 uM; settings: read-out: Activity
# How it was run: (§2)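 NCI-60 screen: cells grown in RPMI 1640 with 5% FBS and 2 mM L-glutamine, plated at 5000–40,000 cells/well according to doubling time, and preincubated 24 h at 37 °C, 5% CO2. The single 10 µM dose (DMSO stock) was added, then incubated 48 h. Cells were TCA-fixed and stained with 0.4% SRB, read at 515 nm, and growth % calculated against time-zero and control plates.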
# NCI/ADR-RES [7] = assay: Cytotoxicity against human NCI/ADR-RES cells assessed as cell growth at 1 uM after 48 hrs by sulforhodamine B assay; settings: read-out: Activity
# [8] = Cytotoxicity against human RPMI8266 cells assessed as cell growth at 100 nM after 48 hrs by sulforhodamine B assay; settings: read-out: Activity
# SN12C = assay: Cytotoxicity against human SN12C cells assessed as cell growth at 0.01 uM after 48 hrs by sulforhodamine B assay; settings: read-out: Activity
# OVCAR-5 [9] = assay: Cytotoxicity against human OVCAR5 cells assessed as cell growth at 10 uM; settings: read-out: Activity; how it was run: as §2
# SF-295 = assay: Cytotoxicity against human SF295 cells assessed as cell growth at 10 uM; settings: read-out: Activity; how it was run: as §2
# NCI/ADR-RES [10] = assay: Cytotoxicity against human NCI/ADR-RES cells assessed as cell growth at 10 uM; settings: read-out: Activity; how it was run: as §2
# IGROV-1 = assay: Cytotoxicity against human IGROV1 cells assessed as cell growth at 0.001 uM after 48 hrs by sulforhodamine B assay; settings: IGROV-1, 48 h, read-out: Activity
# OVCAR-8 [11] = assay: Cytotoxicity against human OVCAR8 cells assessed as cell growth at 10 uM after 48 hrs by sulforhodamine B assay; settings: OVCAR-8, 48 h, read-out: Activity
# OVCAR-4 = assay: Growth inhibition of human OVCAR4 cells after 48 hrs by sulforhodamine B assay; settings: OVCAR-4, 48 h; for CC50: read-out: LC50 (the source's name); how it was run: as §1
# NCI-H460 = assay: Growth inhibition of human NCI-H460 cells after 48 hrs by sulforhodamine B assay; settings: NCI-H460, 48 h; for CC50: read-out: LC50 (the source's name); how it was run: as §1
# LOX IMVI [12] = assay: Cytotoxicity against human LOXIMVI cells assessed as cell growth at 0.01 uM after 48 hrs by sulforhodamine B assay; settings: read-out: Activity
# NCI-H522 [13] = assay: Cytotoxicity against human NCI-H522 cells assessed as cell growth at 100 nM after 48 hrs by sulforhodamine B assay; settings: NCI-H522, 48 h, read-out: Activity
# KM12 = assay: Cytotoxicity against human KM12 cells assessed as cell growth at 10 uM after 48 hrs by sulforhodamine B assay; settings: KM12, 48 h, read-out: Activity
# OVCAR-5 [14] = assay: Cytotoxicity against human OVCAR5 cells assessed as cell growth at 0.01 uM after 48 hrs by sulforhodamine B assay; settings: OVCAR-5, 48 h, read-out: Activity
# T47D = assay: Growth inhibition of human T47D cells after 48 hrs by sulforhodamine B assay; how it was run: as §1
# UACC-62 [15] = assay: Cytotoxicity against human UACC62 cells assessed as cell growth at 10 uM; settings: read-out: Activity; how it was run: as §2
# UACC-62 [16] = assay: Cytotoxicity against human UACC62 cells assessed as cell growth at 0.001 uM after 48 hrs by sulforhodamine B assay; settings: UACC-62, 48 h, read-out: Activity
# SW-620 [17] = assay: Cytotoxicity against human SW620 cells assessed as cell growth at 10 uM after 48 hrs by sulforhodamine B assay; settings: SW-620, 48 h, read-out: Activity
# SW-620 [18] = assay: Cytotoxicity against human SW620 cells assessed as cell growth at 10 uM; settings: read-out: Activity; how it was run: as §2
smiles,measurement,setting,value
Cc1cc(O)cc(-c2nn(CC#N)cc2-c2ccnc(-c3ccc(N(C)C)cc3)c2)c1,growth at 0.1 µM,OVCAR-8 [1],89%
same,growth at 10 µM,SNB-19,-15%
same,growth at 0.001 µM,OVCAR-8 [2],100%
same,growth at 0.001 µM,[3],98%
same,growth at 10 µM,NCI-H322M,-11%
same,growth at 10 µM,M14,-75%
same,growth at 10 µM,LOX IMVI [4],-87%
same,growth at 10 µM,SF-268,-58%
same,growth at 0.01 µM,HCT-116,98%
same,growth at 1 µM,OVCAR-3,-40%
same,growth at 1 µM,BT-549,4%
same,GI50,OVCAR-8 [5],4.2 µM
same,TGI,OVCAR-8 [5],69.4 µM
same,CC50,OVCAR-8 [5],> 100 µM
same,growth at 0.01 µM,Malme-3M,92%
same,growth at 0.001 µM,NCI-H522 [6],87%
same,growth at 10 µM,SF-539,21.7%
same,growth at 1 µM,NCI/ADR-RES [7],-10%
same,growth at 0.1 µM,[8],96%
same,growth at 0.01 µM,SN12C,90%
same,growth at 10 µM,OVCAR-5 [9],111%
same,growth at 10 µM,SF-295,56.9%
same,growth at 10 µM,NCI/ADR-RES [10],6.33%
same,growth at 0.001 µM,IGROV-1,107%
same,growth at 10 µM,OVCAR-8 [11],-5%
same,GI50,OVCAR-4,4.85 µM
same,TGI,OVCAR-4,> 100 µM
same,CC50,OVCAR-4,> 100 µM
same,GI50,NCI-H460,2.79 µM
same,TGI,NCI-H460,10.2 µM
same,CC50,NCI-H460,70.5 µM
same,growth at 0.01 µM,LOX IMVI [12],104%
same,growth at 0.1 µM,NCI-H522 [13],75%
same,growth at 10 µM,KM12,-97%
same,growth at 0.01 µM,OVCAR-5 [14],91%
same,GI50,T47D,2.59 µM
same,LC50,T47D,> 100 µM
same,TGI,T47D,12.4 µM
same,growth at 10 µM,UACC-62 [15],25.1%
same,growth at 0.001 µM,UACC-62 [16],90%
same,growth at 10 µM,SW-620 [17],-33%
same,growth at 10 µM,SW-620 [18],25%
COc1cc(C)cc(-c2nn(CC#N)cc2-c2ccnc(-c3ccc(N(C)C)cc3)c2)c1,growth at 0.1 µM,OVCAR-8 [1],32%
same,growth at 10 µM,SNB-19,9%
same,growth at 0.001 µM,OVCAR-8 [2],97%
same,growth at 0.001 µM,[3],103%
same,growth at 10 µM,NCI-H322M,27%
same,growth at 10 µM,M14,-16%
same,growth at 10 µM,LOX IMVI [4],-23%
same,growth at 10 µM,SF-268,-32%
same,growth at 0.01 µM,HCT-116,97%
same,growth at 1 µM,OVCAR-3,-41%
same,growth at 1 µM,BT-549,-10%
same,GI50,OVCAR-8 [5],0.522 µM
same,TGI,OVCAR-8 [5],41.6 µM
same,CC50,OVCAR-8 [5],> 100 µM
same,growth at 0.01 µM,Malme-3M,91%
same,growth at 0.001 µM,NCI-H522 [6],77%
same,growth at 10 µM,SF-539,-17.5%
same,growth at 1 µM,NCI/ADR-RES [7],-5%
same,growth at 0.1 µM,[8],57%
same,growth at 0.01 µM,SN12C,90%
same,growth at 10 µM,OVCAR-5 [9],55.9%
same,growth at 10 µM,SF-295,-8.52%
same,growth at 10 µM,NCI/ADR-RES [10],-28%
same,growth at 0.001 µM,IGROV-1,103%
same,growth at 10 µM,OVCAR-8 [11],-8%
same,GI50,OVCAR-4,0.549 µM
same,TGI,OVCAR-4,> 100 µM
same,CC50,OVCAR-4,> 100 µM
same,CC50,NCI-H460,94.7 µM
same,growth at 0.01 µM,LOX IMVI [12],105%
same,growth at 0.1 µM,NCI-H522 [13],-39%
same,growth at 10 µM,KM12,-70%
same,growth at 0.01 µM,OVCAR-5 [14],93%
same,GI50,T47D,0.475 µM
same,LC50,T47D,> 100 µM
same,TGI,T47D,17.3 µM
same,growth at 10 µM,UACC-62 [15],19.1%
same,growth at 0.001 µM,UACC-62 [16],91%
same,growth at 10 µM,SW-620 [17],11%
same,growth at 10 µM,SW-620 [18],21.9%
